Results: publication PMC2195664 (The Journal of Experimental Medicine, 1999)
Read-outs that look alike come from different tables or passages of the source. Ends that are not written are not given here. * marks the point of attachment. Biotin = O=C1N[C@H]2[C@H](CS[C@H]2CCCCC(=O)*)N1

Columns and labels:
[1] = tested on: 3C3 mouse NK T cell hybridoma; test: Competition for α-GalCer presentation by plate-bound hCD1d; type: cell-based; details: data not shown
Outline: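 Gangliosides dissolved in PBS were added to soluble insect-cell-derived hCD1d before α-GalCer. The mixture was coated onto plates 2 h at 37°C and washed five times in PBS. 3C3 hybridoma cells (5 × 10⁴/well) were cultured 16 h, and IL-2 was measured by ELISA.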

hCD1d [2] = target: T1, hCD1d (Homo sapiens, UniProt P15813); type: binding; details: competitor preincubated with protein in solution
mCD1 [3] = target: T2, mCD1 (Mus musculus, UniProt P11609); type: binding; details: competitor preincubated with protein in solution
[4] = tested on: 3C3 mouse NK T cell hybridoma; test: Competition for α-GalCer presentation by plate-bound mCD1 to 3C3 hybridoma; type: cell-based; details: 1 μg/well mCD1 preincubated with 25 ng/well α-GalCer
NK T cells = details: cited from earlier work
mCD1 [5] = target: T2, mCD1; test: SPR competition: mCD1 binding to biotin-P99 chip; details: mCD1 1.8–2 μM
hCD1d [6] = target: T1, hCD1d; test: SPR; type: binding
[7] = tested on: Vα14+ mouse NK T cell hybridomas N38-2H4 and DN3A4-1.4; test: Recognition of antigen on immobilized mCD1 by Vβ7; type: cell-based; details: data not shown
[8] = Solubility in aqueous solution; type: physicochemical; details: must be dissolved in DMSO-containing solutions
[9] = tested on: 3C3 mouse NK T cell hybridoma; test: Antigen presentation by plate-bound hCD1d to 3C3 hybridoma, IL-2 release ELISA; type: cell-based; details: 1 μg/well plate-bound hCD1d preincubated with 100 ng lipid
Outline: (§1)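 Soluble CD1d–β2m heterodimers came from stably cotransfected Drosophila SC2 cells induced 3 d with 0.7 mM CuSO₄, purified on Ni-NTA then Mono Q. Plates were coated 2 h at 37°C with 1 µg/well protein premixed with lipid in PBS. Controls were protein with DMSO (0.25–1% final) or lipid alone. After five PBS washes, 5 × 10⁴ 3C3 cells/well were added; IL-2 was measured by ELISA after 16 h.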

[10] = tested on: 3C3 mouse NK T cell hybridoma; type: cell-based; details: mCD1+ A20 cells pulsed with 100 ng/ml lipid; 16 h
DN3A4-1.2 NK T hybridoma = test: Stimulation of 1.2 hybridoma by plates coated with soluble CD1d, IL-2 release; type: cell-based, mouse; details: 50 ng/well α-GalCer
Outline: (§2)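 Plates were coated 2 h at 37°C with 1 µg/well soluble mCD1 or hCD1d (insect-cell-derived), either alone or premixed in PBS with 50 ng/well α-GalCer. After five PBS washes, 5 × 10⁴ hybridoma cells/well were added. IL-2 was quantified after 16 h by sandwich ELISA against a recombinant IL-2 standard (detection limit 0.1 U/ml). Representative of five experiments.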

[11] = tested on: 3C3 mouse NK T cell hybridoma; test: Antigen presentation by plate-bound mCD1 to 3C3 hybridoma, IL-2 release ELISA; type: cell-based; details: 1 μg/well plate-bound mCD1 preincubated with 100 ng lipid
Outline: as §1

N38-2C12 NK T hybridoma = test: Stimulation of 2C12 hybridoma by plates coated with soluble CD1d, IL-2 release; type: cell-based, mouse; details: 50 ng/well α-GalCer
Outline: as §2

mCD1 [12] = target: T2, mCD1; test: SPR; type: binding
mCD1-restricted CTLs = details: cited from earlier work
[13] = target: T3, soluble mCD1–mβ2m heterodimer (mouse, UniProt P11609 22-305; P01887 21-119); test: SPR
T3 sequence (looked up) 1: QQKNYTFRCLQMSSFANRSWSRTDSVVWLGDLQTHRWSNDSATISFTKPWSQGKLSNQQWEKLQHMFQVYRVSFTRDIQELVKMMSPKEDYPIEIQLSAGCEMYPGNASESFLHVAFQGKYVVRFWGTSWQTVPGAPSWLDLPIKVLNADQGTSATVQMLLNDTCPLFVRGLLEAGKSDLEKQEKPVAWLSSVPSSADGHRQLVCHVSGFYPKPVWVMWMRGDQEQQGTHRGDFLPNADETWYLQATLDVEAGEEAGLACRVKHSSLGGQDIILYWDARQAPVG
T3 sequence (looked up) 2: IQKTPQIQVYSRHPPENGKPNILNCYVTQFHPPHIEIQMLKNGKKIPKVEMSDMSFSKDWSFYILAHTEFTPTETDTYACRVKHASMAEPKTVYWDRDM

GD1a
inhibition of α-GalCer presentation [1]: could inhibit | inhibition of hCD1d binding to biotin–α-GalCer or biotin–β-GalCer chip (hCD1d [2]): could inhibit | inhibition of mCD1 binding to biotin–α-GalCer or biotin–β-GalCer chip (mCD1 [3]): could inhibit | inhibition of α-GalCer presentation [4]: could inhibit

YEHDFHHIREWGNHWKNCLAVM [P99]
prevention of α-GalCer recognition by NK T cells (NK T cells): neither P99 nor an ovalbumin peptide could prevent | inhibition of mCD1 binding to immobilized biotin-P99 (mCD1 [5]): inhibited by increasing concentrations | inhibition of mCD1 binding to biotin–α-GalCer or biotin–β-GalCer chip (mCD1 [3]): does not affect

CC(=O)N[C@H]1[C@H](O[C@H]2[C@@H](O)[C@@H](CO)O[C@@H](O[C@@H]([C@H](O)[C@@H](O)C=O)[C@H](O)CO)[C@@H]2O)O[C@H](CO[C@]2(C(=O)O)C[C@H](O)[C@@H](NC(C)=O)[C@H]([C@H](O)[C@H](O)CO)O2)[C@@H](O)[C@@H]1O[C@@H]1O[C@H](CO)[C@H](O)[C@H](O[C@]2(C(=O)O)C[C@H](O)[C@@H](NC(C)=O)[C@H]([C@H](O)[C@H](O)CO)O2)[C@H]1O [disialyllacto-N-tetraose, α-Neu5Ac-[2→3]-β-Gal-[1→3]-(α-Neu5Ac-[2→6])-β-GlcNac-[1→3]-β-Gal-[1→4]-Glc]
inhibition of α-GalCer presentation [4]: did not inhibit | inhibition of α-GalCer presentation ([4]; listed as control hexasaccharide): has no effect

CCCCCCCCCCCCCCCCCCCCCCCCCC(=O)N[C@@H](CO[C@H]1O[C@H](CO)[C@H](O)[C@H](O)[C@H]1O)[C@H](O)[C@H](O)CCCCCCCCCCCCCC [α-GalCer, α-galactosyl ceramide]
koff (hCD1d [6]; read-out: k off (fast)): 0.08 s⁻¹ | koff (hCD1d [6]; read-out: k off (slow)): 0.004 s⁻¹ | recognition when presented by immobilized mCD1 [7]: could recognize | solubility [8]: much less soluble than the gangliosides | presentation to 3C3 hybridoma (IL-2 release) [9]: could both present | presentation to 3C3 hybridoma (IL-2 release) [10]: can present | effect on response to plate-bound CD1d (DN3A4-1.2 NK T hybridoma): can be enhanced | presentation to 3C3 hybridoma (IL-2 release) [11]: could both present | effect on response to plate-bound CD1d (N38-2C12 NK T hybridoma): can be enhanced | koff (mCD1 [12]; read-out: k off (fast)): 0.1 s⁻¹ | koff (mCD1 [12]; read-out: k off (slow)): 0.004 s⁻¹ | effect on ovalbumin peptide recognition (mCD1-restricted CTLs): did not affect

B1: NH2 terminus biotinylated P99 peptide (peptide)
peptide: Biotin-YEHDFHHIREWGNHWKNCLAVM
koff [13]: 0.005 to 0.008 s⁻¹
